Assay results: ChEMBL document CHEMBL3865810, “4-Aminoquinoline derivatives: Synthesis, in vitro and in vivo antiplasmodial activity against chloroquine-resistant parasites” (Eur J Med Chem, 2016)
In brackets after ≈: the same amount, converted by molar mass. Activity calls are given as the source filed them. The calls are words filed in the database; no cut-off is given here.

Experiments:
[1] = tested on: Plasmodium falciparum; experiment: Antiplasmodial activity against erythrocytic stage of chloroquine/pyrimethamine/cycloguanil resistant-Plasmodium falciparum FCR3 after 48 hrs by [3H]-hypoxanthine incorporation assay; assay type: functional; details: FCR-3/Gambia
Procedure, shortened: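 FCR3 P. falciparum, resistant to CQ (100 ng/mL) and pyrimethamine (15 nM), was synchronized to rings and grown at 1% parasitemia and 2% haematocrit in group O erythrocytes. Medium was RPMI 1640 with Albumax II, at 37 °C under 2% O2/5.5% CO2. Cells were exposed for 48 h to serial dilutions from 0.05 to 2x10^-6 mg/ml. Read-out was [3H]-hypoxanthine incorporation, in triplicate, two independent assays. IC50 came from dose-response curves.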

[2] = Cytotoxicity against human HuH7 cells after 72 hrs by MTT assay; assay type: toxicity, cell-based, Huh-7
Procedure, shortened: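 Huh-7 human hepatocellular carcinoma cells, 4 × 10^3 per well in DMEM with 10% FBS and 1% penicillin-streptomycin-glutamine. Exposed to eight 2-fold dilutions spanning 100 to 0.78 µg/mL for 72 h. MTT added for 2-4 h, then detergent solubilization for 2 h in the dark at room temperature; absorbance read at 570 nm. CC50 is the mean of at least two experiments run in duplicate.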

[3] = tested on: Mus musculus; experiment: Toxicity in BALB/c mouse assessed as mortality at 500 mg/kg, ip measured up to 7 days; assay type: organism-based; details: in vivo, 168 h
Procedure, shortened: (§1)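 For the LD50 test, BALB/c mice were given single ip doses of 50, 100, 200, 500, 600, 800 or 1000 mg/kg BW and observed for mortality over 7 days.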

[4] = tested on: Mus musculus; experiment: Toxicity in BALB/c mouse assessed as mortality at 1000 mg/kg, ip measured up to 7 days; assay type: organism-based; details: in vivo, 168 h; procedure, shortened: as §1
[5] = tested on: Plasmodium berghei; experiment: Antiplasmodial activity against erythrocytic stage of chloroquine-resistant Plasmodium berghei ANKA infected in BALB/c mouse assessed as inhibition of parasitemia at 1 mg/kg/day, ip administered 3 hrs post infection for 4 days by Giemsa staining based microscopic assay relative to control; assay type: functional
Procedure, shortened: (§2)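 Peters' four-day suppressive test. Male naïve BALB/c mice, 25 ± 5 g, 4-5 weeks old, 5 per group, were infected ip on day 0 with 2x10^7 P. berghei ANKA parasitized erythrocytes. Dosing was ip from 2 mg/ml stocks in 10% DMSO, first given 1-3 h post-infection and repeated on days 1-3. Saline went to controls. On day 4, parasitemia was counted on Giemsa tail smears and activity = 100 − (treated/control mean parasitemia)×100.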

[6] = Toxicity in ip dosed BALB/c mouse assessed as mortality measured up to7 days; assay type: organism-based; details: in vivo; procedure, shortened: as §1
[7] = tested on: Plasmodium berghei; experiment: Antiplasmodial activity against erythrocytic stage of chloroquine-resistant Plasmodium berghei ANKA infected in ip dosed BALB/c mouse assessed as increase in mouse survival time administered once daily 3 hrs post infection for 4 consecutive days by Giemsa staining based microscopic assay; assay type: functional, organism-based
Procedure, shortened: (§3)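 BALB/c mice, 5 per group, were infected ip with 2x10^7 P. berghei ANKA parasitized erythrocytes. They were dosed ip at 0.1, 1, 5 or 10 mg/kg/day from 2 mg/ml stocks in 10% DMSO, starting 1-3 h post-infection, once daily on days 0-3. Saline went to controls. Groups were compared by Kaplan-Meier with a log-rank (Mantel-Cox) test.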

[8] = tested on: Plasmodium berghei; experiment: Antiplasmodial activity against erythrocytic stage of chloroquine-resistant Plasmodium berghei ANKA infected in BALB/c mouse assessed as inhibition of parasitemia at 5 mg/kg/day, ip administered 3 hrs post infection for 4 days by Giemsa staining based microscopic assay relative to control; assay type: functional; procedure, shortened: as §2
[9] = tested on: Plasmodium berghei; experiment: Antiplasmodial activity against erythrocytic stage of chloroquine-resistant Plasmodium berghei ANKA infected in ip dosed BALB/c mouse assessed as reduction in parasitemia administered 3 hrs post infection for 4 days by Giemsa staining based microscopic assay; assay type: functional; procedure, shortened: as §2
[10] = tested on: Mus musculus; experiment: Toxicity in BALB/c mouse infected with erythrocytic stage of chloroquine-resistant Plasmodium berghei ANKA assessed as weight loss at 0.1 to 10 mg/kg/day, ip administered 3 hrs post infection for 4 days; assay type: organism-based; details: in vivo
[11] = tested on: Plasmodium berghei; experiment: Antiplasmodial activity against erythrocytic stage of chloroquine-resistant Plasmodium berghei ANKA infected in BALB/c mouse assessed as mean survival time at 0.1 to 10 mg/kg/day, ip administered 1 to 3 hrs post infection qd measured on day 4 post last dose by giemsa staining-based microscopic analysis; assay type: functional, organism-based; procedure, shortened: as §3
[12] = tested on: Plasmodium berghei; experiment: Antiplasmodial activity against erythrocytic stage of chloroquine-resistant Plasmodium berghei ANKA infected in BALB/c mouse assessed as inhibition of parasitemia at 10 mg/kg/day, ip administered 3 hrs post infection for 4 days by Giemsa staining based microscopic assay relative to control; assay type: functional; procedure, shortened: as §2
[13] = tested on: Plasmodium berghei; experiment: Antiplasmodial activity against erythrocytic stage of chloroquine-resistant Plasmodium berghei ANKA infected in BALB/c mouse assessed as inhibition of parasitemia at 0.1 mg/kg/day, ip administered 3 hrs post infection for 4 days by Giemsa staining based microscopic assay relative to control; assay type: functional; procedure, shortened: as §2
[14] = Therapeutic index, ratio of LD50 for BALB/c mouse to ED50 for erythrocytic stage of chloroquine-resistant Plasmodium berghei ANKA infected in BALB/c mouse; details: read-out: Ratio LD50/ED50
Procedure, shortened: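 TI = LD50/ED50. LD50 was taken from BALB/c mice dosed ip at 50-1000 mg/kg and observed for 7 days. ED50 came from the P. berghei ANKA four-day suppressive test with ip dosing.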

Row | Compound | IC50 [1] [µg/mL] | CC50 at 72 h [2] [µg/mL] | also measured
1 | COc1cc(Nc2ccnc3cc(Cl)ccc23)cc(OC)c1OC | 0.64 (≈ 1.86 µM) | > 100 | –
2 | Clc1ccc(Nc2ccnc3cc(Cl)ccc23)c(Cl)c1 | 0.76 (≈ 2.35 µM) | > 100 | –
3 | Cc1ccc(Nc2ccnc3cc(Cl)ccc23)c(C)c1 | 0.4 (≈ 1.41 µM) | > 100 | –
4 | Cc1cccc(Nc2ccnc3cc(Cl)ccc23)c1C | 0.036 (≈ 0.127 µM) | > 100 | –
5 | Cc1ccc(C)c(Nc2ccnc3cc(Cl)ccc23)c1 | 0.46 (≈ 1.63 µM) | > 100 | –
6 | Fc1ccc(Nc2ccnc3cc(Cl)ccc23)c(F)c1 | 0.045 (≈ 0.155 µM) | > 100 | –
7 | COc1ccc(OC)c(Nc2ccnc3cc(Cl)ccc23)c1 | 0.022 (≈ 0.0699 µM) | > 100 | Activity [3]: Non-Toxic; Activity [4]: Toxic; inhibition in vivo at 1 mg/kg/day [5]: 21.7%; LD50 at 7 days [6]: 800 mg/kg; Activity [7]: Dose-dependent effect; inhibition in vivo at 5 mg/kg/day [8]: 58.1%; ED50 [9]: 2.23 mg/kg; Activity [10]: Non-Toxic; Activity [11]: Active; inhibition in vivo at 10 mg/kg/day [12]: 93.4%; inhibition in vivo at 0.1 mg/kg/day [13]: 12%; selectivity ratio [14]: 359
8 | Cc1cc(F)ccc1Nc1ccnc2cc(Cl)ccc12 | 0.076 (≈ 0.265 µM) | > 100 | –
9 | Clc1ccc2c(Nc3ccccc3Br)ccnc2c1 | 0.17 (≈ 0.51 µM) | > 100 | –
10 | Cc1cccc(C)c1Nc1ccnc2cc(Cl)ccc12 | 0.046 (≈ 0.163 µM) | > 100 | –
11 | CCN(CC)Cc1cc(Nc2ccnc3cc(Cl)ccc23)ccc1O [AMODIAQUINE] | – | – | inhibition in vivo at 1 mg/kg/day [5]: 48.2%; inhibition in vivo at 5 mg/kg/day [8]: 67.1%; ED50 [9]: 1.19 mg/kg; inhibition in vivo at 10 mg/kg/day [12]: 94.1%; inhibition in vivo at 0.1 mg/kg/day [13]: 28%
12 | Fc1cccc(Nc2ccnc3cc(Cl)ccc23)c1 | 0.098 (≈ 0.359 µM) | > 100 | –
13 | Fc1ccc(Nc2ccnc3cc(Cl)ccc23)cc1 | 0.029 (≈ 0.106 µM) | > 100 | Activity [3]: Non-Toxic; Activity [4]: Toxic; inhibition in vivo at 1 mg/kg/day [5]: 32%; LD50 at 7 days [6]: 800 mg/kg; Activity [7]: Dose-dependent effect; inhibition in vivo at 5 mg/kg/day [8]: 54.2%; ED50 [9]: 2.06 mg/kg; Activity [10]: Non-Toxic; Activity [11]: Active; inhibition in vivo at 10 mg/kg/day [12]: 79.1%; inhibition in vivo at 0.1 mg/kg/day [13]: 21.6%; selectivity ratio [14]: 388
14 | Fc1ccc(Nc2ccnc3cc(Cl)ccc23)cc1Cl | 1.9 (≈ 6.19 µM) | > 100 | –
15 | Fc1ccc(Nc2ccnc3cc(Cl)ccc23)c(Cl)c1 | 0.065 (≈ 0.212 µM) | > 100 | –
16 | Clc1ccc(Cl)c(Nc2ccnc3cc(Cl)ccc23)c1 | 0.056 (≈ 0.173 µM) | > 100 | –
17 | Cc1ccc(Nc2ccnc3cc(Cl)ccc23)cc1C | 0.16 (≈ 0.566 µM) | > 100 | –
